# Lipid droplet: hepatic lipid droplet formation modulation; AML12 mouse hepatocytes, oleate lipid droplets, BODIPY imaging; inhibition, % at 6.5 µM; 240,000 compounds, 0.4% hits; AID 1656;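 active = lipid droplet intensity inhibited by at least 50%, with more than 500 cells counted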
#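 Material – AML12 mouse liver cells · Also added – oleate loading, 100 µM · Compound dosing – 6.5 µM single-point dosing · Times – overnight treatment with compound plus oleate · Measured by – fluorescence imaging, 20x objective, two fields per well · Read-out – percent inhibition of filter-corrected integrated lipid droplet intensity per well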
# iPSC survival up: enhancers of human iPSC single-cell survival; hiPSC single-cell survival, ATPlite luminescence; 100% = ROCK inhibitor wells, 0% = DMSO; survival enhancement, % at 20 µM; 360,000 compounds, 0.044% hits; in the data active = survival enhancement above about 18%;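 note: cells exposed to compounds for 16 hours before the ATP read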
# TAG inh: reduces triacylglycerol accumulation in H9c2 cells | 230,000 compounds, 0.66% hits | inhibition, % at 12.5 µM | Nile Red lipid (TAG) fluorescence; cells loaded with 200 µM oleic acid;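 active = pattern-corrected inhibition of lipid staining of at least 50% with the nuclear-stain viability signal not falling by more than 50%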;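 note: 0% = DMSO wells and 100% = triacsin C control wells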
# Gli-Sufu block: antagonists of Gli-Sufu signaling; Sufu-KO-LIGHT fibroblasts, Gli luciferase reporter luminescence; inhibition, % at 5 µM; 340,000 compounds, 0.74% hits; AID 588413;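 active = inhibition above about 55%, limit read from the data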;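 note: 0% = DMSO-treated cells and 100% = wells with medium but no cells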
# 697 NFkB inh: lowers PMA/ionomycin-induced NF-kB signal in 697 B cells; 697 B-cell NF-kB luciferase reporter, 16 h; inhibition, % at 4 µM; 330,000 compounds, 0.33% hits; AID 435022; in the data active = inhibition above about 35%
# Jurkat NFkB inh: lowers PMA/ionomycin-induced NF-kB signal in Jurkat cells | inhibition, % at 4 µM | PMA/ionomycin-induced NF-kB luciferase reporter, luminescence | 330,000 compounds, 0.53% hits; in the data active = inhibition above about 50%
# Starred values were filed as active, the others as inactive; x = no result shown. Hits are enriched below; roughly 1.8% of the tested compounds scored in any of these assays.
SMILES,Lipid droplet,iPSC survival up,TAG inh,Gli-Sufu block,697 NFkB inh,Jurkat NFkB inh
COc1cc(OC)c2ccc(=O)oc2c1C(CCN1CCN(c2ccccc2)CC1)c1ccc(N(C)C)cc1 (stereo unspecified),-4,1,-10,7,4,13
CCOC(=O)c1c2c(n(-c3ccc(OC)cc3)c1C)C(=O)C(=O)c1ccccc1-2,x,-2,71*,10,x,x
COc1ccc(CCNC(=O)CCCn2c(=O)c3cccn3c3cccnc32)c(OC)c1OC,-35,0,x,6,-53,-10
CCC(CO)[n+]1c(C)cc(/C=C2\Sc3ccccc3N2Cc2ccccc2)cc1C (stereo unspecified),-89,-2,x,87*,x,x
COc1cc(N(C)C)ccc1C=c1c2ccccc2n2c1cc(-c1ccccc1)[n+]2C,x,-3,112,91*,x,x
CCN1CSC(=S)N(Cc2ccccc2)C1,14,0,x,63*,7,-7
COc1ccccc1N1CCN(Cc2ccc(OC)c(OC)c2OC)CC1,-11,-1,x,13,16,16
CCOC(=O)c1[nH]c(C)c(C(=O)N2CCc3ccccc32)c1C,x,-1,56*,48,-6,48
CCC1CCCCN1S(=O)(=O)c1ccc(C(=O)Nc2nnc(C3CC3)o2)cc1 (stereo unspecified),-4,0,29,-4,-27,-2
CC(C)(C)c1ccc(S(=O)(=O)Nc2ccc(Cc3ccncc3)cc2)cc1,67*,-2,x,35,-52,27
CCN(CC)CCOC(=O)/C=C/c1ccccc1OC,31,0,x,5,-3,4
Cc1cccc(C(=O)Nc2cccc(C(=O)Nc3cc(C)ccn3)c2)c1,3,0,5,-11,-23,-20
COc1ccc(-c2nc(C(=O)NCC3CCCO3)cc3c2[nH]c2ccccc23)cc1 (stereo unspecified),5,-1,x,15,23,0
CC(C)(C)C1CCC(CN2C(Nc3ccccc3)=NC[C@@H]2Cc2ccccc2)CC1 (stereo partly specified),x,-4,113*,2,-10,-20
Oc1[nH]c2ccccc2c1N=NC(=S)N1CCOCC1,x,0,20,63*,-26,0
Cc1cc(C)n(CC(=O)c2cccc(N)c2)n1,4,0,5,16,23,-7
O=[N+]([O-])c1ccccc1N/N=C/c1c[nH]c2ccccc12,x,-2,82*,-39,-148,-102
Cc1cc(Cl)n2nc(C)c(-c3ccc(Cl)cc3)c2n1,15,21*,13,-2,18,1
CCCCCc1cc(=O)oc2c(C(CCN3CCCCC3)c3ccc4c(c3)OCO4)c(OC)cc(OC)c12 (stereo unspecified),25,-5,106*,-6,13,31
COc1cc2c(cc1NC(=O)CN1C(=O)NC3(CCc4ccccc43)C1=O)oc1ccccc12 (stereo unspecified),x,-1,55*,-4,10,6
CSC(C(=O)c1cc2ccccc2o1)c1ccccc1 (stereo unspecified),x,-2,-27,-34,-8,-42
CCN1CCS/C1=C/C=C/C1=[N+](CC)CCS1,-8,-1,-16,82*,x,x
Cc1cc(-c2ccc(N3CCOCC3)cc2)nc2ccccc12,-2,-3,x,-40,-81,-116
CN(C)c1ccc(C=c2c3ccccc3n3c2cc(-c2ccc(Cl)cc2)[n+]3C)cc1,x,-2,11,83*,x,x
CCCSc1nc(SCC(=O)NCc2ccccc2)c2c3c(sc2n1)COC(C)(C)C3,x,-2,56*,-1,17,-9
SMILES,Lipid droplet,iPSC survival up,TAG inh,Gli-Sufu block,697 NFkB inh,Jurkat NFkB inh
CC(C)CCc1noc(CN(C)CCC2CCOCC2)n1,-8,0,-4,13,17,-3
C[n+]1ccccc1/C=C1\Sc2ccccc2N1CCO,4,0,2,21,-2,-1
COc1ccc(C(=O)N2CCN(c3ccc(NC(=O)c4ccco4)cc3)CC2)cc1,9,0,5,7,-9,4
CN1CCN(C2=C(NS(=O)(=O)c3cccs3)C(=O)c3ccccc3C2=O)CC1,-8,0,16,4,11,31
CC(=O)Nc1sc2c(c1-c1nc3ccccc3s1)CN(C(C)C)CC2,x,-5,78*,-25,-5,35
COC(=O)C(Cc1c[nH]c2ccccc12)NC(=O)c1cccc(S(=O)(=O)N2CCCCC2)c1 (stereo unspecified),x,0,-8,-10,-15,-9
O=C(Nc1ccc(F)cc1)c1ccccc1F,21,1,x,-39,-13,-30
